Data reported in ChEMBL document CHEMBL1126822, “7 alpha-Methyl- and 11 beta-ethoxy-substitution of [125I]-16 alpha-iodoestradiol: effect on estrogen receptor-mediated target tissue uptake” (J Med Chem, 1993).

What was measured:
Settings in all cases: in vivo
Rattus norvegicus [1] = assay: Tissue uptake (muscle) of [125I]- after administration of [125I]-labeled compound to immature female rats (n=4) in the absence of 60 microg coinjected estradiol after 2 hours; type: ADME, organism-based
Method in brief: (§1)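 Immature female Fischer rats, 24 days old, 55-60 g, unanesthetized in retention cages, given HPLC-purified 125I-labeled steroid (3 μCi, 111 kBq) via lateral tail vein in 200 μL of 9% ethanol-saline with 1% Tween-80. The blocking group was coinjected with 60 μg unlabeled estradiol and sampled at 1 h. Animals were killed under ether at 0.5-24 h. Tissues were KCl-washed, blotted, weighed and gamma-counted. Results are % ID/g, with variation as small-sample-corrected %CV.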

Rattus norvegicus [2] = assay: Tissue uptake (spleen) of [125I]- after administration of [125I]-labeled compound to immature female rats (n=4) in the absence of 60 microg coinjected estradiol after 5 hours; type: ADME, organism-based
Method in brief: (§2)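 Immature female Fischer rats, 24 days old, 55-60 g, unanesthetized in retention cages, got HPLC-purified n.c.a. 125I-labeled steroid (3 μCi, 111 kBq) by lateral tail vein. Dose was given in 200 μL saline with 9% ethanol and 1% Tween-80. Deep ether anesthesia, axillary artery cut; tissues KCl-washed, blotted, weighed, gamma-counted as % ID/g; variation as small-sample-corrected %CV.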

Rattus norvegicus [3] = assay: Tissue uptake (lungs) of [125I]- after administration of [125I]-labeled compound to immature female rats (n=4) in the absence of 60 microg coinjected estradiol after 5 hours; type: ADME, organism-based; method in brief: as §1
Rattus norvegicus [4] = assay: Tissue uptake (liver) of [125I]- after administration of [125I]-labeled compound to immature female rats (n=3) in the absence of 60 microg coinjected estradiol after 24 hours; type: ADME, organism-based; method in brief: as §1
Rattus norvegicus [5] = assay: Tissue uptake (blood) of [125I]- after administration of [125I]-labeled compound to immature female rats (n=3) in the absence of 60 microg coinjected estradiol. (24 hours after injection) (% coefficient of variation); type: ADME, organism-based; method in brief: as §1
Rattus norvegicus [6] = assay: Tissue uptake (uterus) of [125I]- after administration of [125I]-labeled compound to immature female rats (n=5) in the absence of 60 microg coinjected estradiol after 1 hour; type: ADME, organism-based; method in brief: as §2
Rattus norvegicus [7] = assay: Tissue uptake (kidneys) of [125I]- after administration of [125I]-labeled compound to immature female rats (n=3) in the absence of 60 microg coinjected estradiol after 24 hours; type: ADME, organism-based, Kidney; method in brief: as §1
Rattus norvegicus [8] = assay: Tissue uptake (fat) of [125I]- after administration of [125I]-labeled compound to immature female rats (n=4) in the absence of 60 microg coinjected estradiol after 5 hours; type: ADME, organism-based; method in brief: as §1
Rattus norvegicus [9] = assay: Tissue uptake (liver) of [125I]- after administration of [125I]-labeled compound to immature female rats (n=3) in the absence of 60 microg coinjected estradiol after 0.5 hours; type: ADME, organism-based; method in brief: as §1
Rattus norvegicus [10] = assay: Tissue uptake (fat) of [125I]- after administration of [125I]-labeled compound to immature female rats (n=3) in the absence of 60 microg coinjected estradiol after 0.5 hours; type: ADME, organism-based; method in brief: as §1
Rattus norvegicus [11] = assay: Tissue uptake (muscle) of [125I]- after administration of [125I]-labeled compound to immature female rats (n=3) in the presence of 60 microg coinjected estradiol after 1 hour; type: ADME, organism-based; method in brief: as §1
Rattus norvegicus [12] = assay: Tissue uptake (uterus) of [125I]- after administration of [125I]-labeled compound to immature female rats (n=4) in the absence of 60 microg coinjected estradiol after 5 hours; type: ADME, organism-based; method in brief: as §2
Rattus norvegicus [13] = assay: Tissue uptake (spleen) of [125I]- after administration of [125I]-labeled compound to immature female rats (n=3) in the absence of 60 microg coinjected estradiol after 0.5 hours; type: ADME, organism-based; method in brief: as §2
Rattus norvegicus [14] = assay: Tissue uptake (liver) of [125I]- after administration of [125I]-labeled compound to immature female rats (n=4) in the absence of 60 microg coinjected estradiol after 2 hours; type: ADME, organism-based; method in brief: as §1
Rattus norvegicus [15] = assay: Tissue uptake (muscle) of [125I]- after administration of [125I]-labeled compound to immature female rats (n=3) in the absence of 60 microg coinjected estradiol after 24 hours; type: ADME, organism-based; method in brief: as §1
Rattus norvegicus [16] = assay: Tissue uptake (spleen) of [125I]- after administration of [125I]-labeled compound to immature female rats (n=3) in the absence of 60 microg coinjected estradiol after 24 hours; type: ADME, organism-based; method in brief: as §2
Rattus norvegicus [17] = assay: Tissue uptake (spleen) of [125I]- after administration of [125I]-labeled compound to immature female rats (n=4) in the absence of 60 microg coinjected estradiol after 2 hours; type: ADME, organism-based; method in brief: as §2
Rattus norvegicus [18] = assay: Tissue uptake (muscle) of [125I]- after administration of [125I]-labeled compound to immature female rats (n=3) in the absence of 60 microg coinjected estradiol after 0.5 hours; type: ADME, organism-based; method in brief: as §1
Rattus norvegicus [19] = assay: Tissue uptake (uterus) of [125I]- after administration of [125I]-labeled compound to immature female rats (n=3) in the absence of 60 microg coinjected estradiol after 24 hours; type: ADME, organism-based; method in brief: as §2
Rattus norvegicus [20] = assay: Tissue uptake (plasma) of [125I]- after administration of [125I]-labeled compound to immature female rats (n=3) in the absence of 60 microg coinjected estradiol after 0.5 hours; type: ADME, organism-based; method in brief: as §1
Rattus norvegicus [21] = assay: Tissue uptake (thyroid) of [125I]- after administration of [125I]-labeled compound to immature female rats (n=4) in the absence of 60 microg coinjected estradiol after 5 hours; type: ADME, organism-based, Thyroid gland; method in brief: as §2
Rattus norvegicus [22] = assay: Tissue uptake (fat) of [125I]- after administration of [125I]-labeled compound to immature female rats (n=3) in the absence of 60 microg coinjected estradiol after 24 hours; type: ADME, organism-based; method in brief: as §1
Rattus norvegicus [23] = assay: Tissue uptake (lungs) of [125I]- after administration of [125I]-labeled compound to immature female rats (n=3) in the absence of 60 microg coinjected estradiol after 24 hours; type: ADME, organism-based; method in brief: as §1
Rattus norvegicus [24] = assay: Tissue uptake (plasma) of [125I]- after administration of [125I]-labeled compound to immature female rats (n=4) in the absence of 60 microg coinjected estradiol after 2 hours; type: ADME, organism-based; method in brief: as §1
Rattus norvegicus [25] = assay: Tissue uptake (uterus) of [125I]- after administration of [125I]-labeled compound to immature female rats (n=3) in the absence of 60 microg coinjected estradiol after 0.5 hours; type: ADME, organism-based; method in brief: as §2
Rattus norvegicus [26] = assay: Tissue uptake (kidneys) of [125I]- after administration of [125I]-labeled compound to immature female rats (n=4) in the absence of 60 microg coinjected estradiol and 5 hours; type: ADME, organism-based, Kidney; method in brief: as §1
Rattus norvegicus [27] = assay: Tissue uptake (brain) of [125I]- after administration of [125I]-labeled compound to immature female rats (n=3) in the absence of 60 microg coinjected estradiol after 24 hours; type: ADME, organism-based; method in brief: as §1
Rattus norvegicus [28] = assay: Tissue uptake (brain) of [125I]- after administration of [125I]-labeled compound to immature female rats (n=4) in the absence of 60 microg coinjected estradiol after 2 hours; type: ADME, organism-based; method in brief: as §1
Rattus norvegicus [29] = assay: Tissue uptake (brain) of [125I]- after administration of [125I]-labeled compound to immature female rats (n=3) in the presence of 60 microg coinjected estradiol after 1 hour; type: ADME, organism-based; method in brief: as §1
Rattus norvegicus [30] = assay: Tissue uptake (blood) of [125I]- after administration of [125I]-labeled compound to immature female rats (n=4) in the absence of 60 microg coinjected estradiol after 5 hours; type: ADME, organism-based; method in brief: as §1
Rattus norvegicus [31] = assay: Tissue uptake (brain) of [125I]- after administration of [125I]-labeled compound to immature female rats (n=5) in the absence of 60 microg coinjected estradiol after 1 hour; type: ADME, organism-based; method in brief: as §1

Row | ID/g (Rattus norvegicus [1]) | ID/g (Rattus norvegicus [2]) | ID/g (Rattus norvegicus [3]) | ID/g (Rattus norvegicus [4]) | ID/g (Rattus norvegicus [6]) | ID/g (Rattus norvegicus [7]) | ID/g (Rattus norvegicus [8]) | ID/g (Rattus norvegicus [9]) | ID/g (Rattus norvegicus [10]) | ID/g (Rattus norvegicus [11]) | ID/g (Rattus norvegicus [12]) | ID/g (Rattus norvegicus [13]) | ID/g (Rattus norvegicus [14]) | ID/g (Rattus norvegicus [15]) | ID/g (Rattus norvegicus [16]) | ID/g (Rattus norvegicus [17]) | ID/g (Rattus norvegicus [18]) | ID/g (Rattus norvegicus [21]) | ID/g (Rattus norvegicus [22]) | ID/g (Rattus norvegicus [23]) | SMILES | other results
1 | 0.15% | 0.22% | 0.19% | 0.13% | 5.25% | 0.3% | 0.38% | 1.94% | 2.2% | 0.27% | 3.86% | 0.57% | 1.09% | 0.01% | 0.08% | 0.33% | 0.54% | 320.54% | 0.03% | 0.03% | C[C@@H]1Cc2cc(O)ccc2[C@H]2CC[C@]3(C)[C@@H](O)[C@H](I)C[C@H]3[C@H]12 | ID/g (Rattus norvegicus [5]): 0.03%; ID/g (Rattus norvegicus [19]): 1.64%; ID/g (Rattus norvegicus [20]): 0.68%; ID/g (Rattus norvegicus [24]): 0.49%
2 | 0.52% | 1.28% | 0.76% | 0.96% | 11.67% | 0.24% | 0.52% | 5.91% | 2.47% | 0.72% | 7.76% | 1.44% | 3.24% | 0.13% | 0.7% | 1.76% | 1.05% | 703.1% | 0.15% | 0.23% | CCO[C@H]1C[C@]2(C)[C@@H](O)[C@H](I)C[C@H]2[C@@H]2CCc3cc(O)ccc3[C@H]21 | ID/g (Rattus norvegicus [25]): 7.85%; ID/g (Rattus norvegicus [26]): 0.91%; ID/g (Rattus norvegicus [27]): 0.04%; ID/g (Rattus norvegicus [28]): 0.25%; ID/g (Rattus norvegicus [29]): 0.42%; ID/g (Rattus norvegicus [30]): 0.7%; ID/g (Rattus norvegicus [31]): 0.39%
